From ChEMBL document CHEMBL1134844 (J Med Chem, 2001)

Tests used:
Oryctolagus cuniculus [1] = species on record: Oryctolagus cuniculus; experiment: (§1) Relative binding affinity in rabbit saphenous vein functional assay compared to 5-HT
[2] = molecular target: 5-hydroxytryptamine receptor 1B (Homo sapiens, UniProt P28222); experiment: Binding affinity in CHO-K1 cells transfected with human recombinant 5-hydroxytryptamine 1B receptor; assay type: cell-based
[3] = molecular target: 5-hydroxytryptamine receptor 1D (Homo sapiens, UniProt P28221); experiment: Binding affinity in CHO-K1 cells transfected with human 5-hydroxytryptamine 1D receptor; assay type: cell-based
How it was run: (§2)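 Competition binding on CHO-K1 cells stably transfected with human recombinant 5HT1D, 5HT1F or 5HT1A receptors; reported as pIC50, means of duplicates.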

Oryctolagus cuniculus [4] = species on record: Oryctolagus cuniculus; experiment: as §1; conditions: read-out: pA2 (converted)
[5] = Oral bioavailability in human; assay type: ADME, organism-based; conditions: in vivo
Cavia porcellus [6] = species on record: Cavia porcellus; experiment: Ability to inhibit [125I]- albumin extravasation into dura following electrical stimulation of trigeminal ganglion of Guinea pig; assay type: functional
How it was run: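 Pentobarbitone-anaesthetised (50 mg/kg ip), ventilated guinea pigs kept at 37 °C; single jugular iv bolus of 0.01, 0.03 or 0.1 µg/kg or saline vehicle. 5 min later, [125I]BSA 50 µCi/kg iv. After another 5 min, one trigeminal ganglion was stimulated for 5 min (5 pulses/s, 5 ms, 1.2 mA). Dura gamma-counted as cpm/mg wet weight; stimulated/unstimulated ratio, mean ± SEM; vehicle controls run daily.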

[7] = Volume distribution in rat; assay type: ADME, organism-based; conditions: in vivo
[8] = Beta phase half life was determined in rat; assay type: ADME, organism-based; conditions: in vivo
[9] = Oral bioavailability in rat; assay type: ADME, organism-based; conditions: in vivo
[10] = molecular target: T1, 5-hydroxytryptamine receptor 1F (Homo sapiens, UniProt P30939); experiment: Binding affinity towards human recombinant 5-hydroxytryptamine 1F receptor; how it was run: as §2
T1 sequence (P30939 whole entry): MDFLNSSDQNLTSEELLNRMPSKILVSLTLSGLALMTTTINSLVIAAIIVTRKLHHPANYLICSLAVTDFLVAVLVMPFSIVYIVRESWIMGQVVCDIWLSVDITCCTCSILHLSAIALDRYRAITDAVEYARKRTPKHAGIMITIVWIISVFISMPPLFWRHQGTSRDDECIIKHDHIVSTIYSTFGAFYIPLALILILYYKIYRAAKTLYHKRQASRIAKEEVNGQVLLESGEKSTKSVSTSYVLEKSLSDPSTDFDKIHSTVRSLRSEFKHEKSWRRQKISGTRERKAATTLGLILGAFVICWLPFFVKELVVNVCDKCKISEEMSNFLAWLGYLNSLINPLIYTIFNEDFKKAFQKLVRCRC

Cavia porcellus [11] = species on record: Cavia porcellus; experiment: Ability to inhibit [125I]- albumin extravasation into dura following electrical stimulation of trigeminal ganglion; assay type: functional
How it was run: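 Anesthetized guinea pigs (pentobarbitone 50 mg/kg ip, 37 °C, ventilated) got a single iv jugular bolus (0.01, 0.03 or 0.1 µg/kg; vehicle 0.9% saline). 5 min later 50 µCi/kg [125I]BSA iv; after another 5 min, unilateral trigeminal ganglion stimulation for 5 min (5 pulses/s, 5 ms, 1.2 mA). Dural cpm/mg wet weight was expressed as stimulated/unstimulated ratio, mean ± SEM.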

[12] = molecular target: T2, 5-hydroxytryptamine receptor 1A (Homo sapiens, UniProt P08908); experiment: binding affinity towards human recombinant 5-hydroxytryptamine 1A receptor; how it was run: as §2
T2 sequence (P08908 whole entry): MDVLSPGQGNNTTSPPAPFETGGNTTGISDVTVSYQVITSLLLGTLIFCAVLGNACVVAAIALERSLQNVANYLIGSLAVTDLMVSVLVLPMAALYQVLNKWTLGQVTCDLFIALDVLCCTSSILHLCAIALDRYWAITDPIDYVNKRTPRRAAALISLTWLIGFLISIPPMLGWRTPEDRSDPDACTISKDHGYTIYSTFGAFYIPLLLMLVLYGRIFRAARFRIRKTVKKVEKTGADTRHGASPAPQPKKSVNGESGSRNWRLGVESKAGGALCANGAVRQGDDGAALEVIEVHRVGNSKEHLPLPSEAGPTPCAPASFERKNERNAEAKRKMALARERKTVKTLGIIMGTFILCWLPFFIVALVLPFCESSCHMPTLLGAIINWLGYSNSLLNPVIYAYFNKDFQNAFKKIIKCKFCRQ

[13] = Plasma clearance in rat; assay type: ADME, organism-based
Oryctolagus cuniculus [14] = species on record: Oryctolagus cuniculus; experiment: Binding affinity towards rabbit saphenous vein value in parenthesis represents intrinsic activity for RbSv;(1 for 5-HT); assay type: functional
Oryctolagus cuniculus [15] = species on record: Oryctolagus cuniculus; conditions: Saphenous vein

Sequence of 5-hydroxytryptamine receptor 1B (P28222 whole entry): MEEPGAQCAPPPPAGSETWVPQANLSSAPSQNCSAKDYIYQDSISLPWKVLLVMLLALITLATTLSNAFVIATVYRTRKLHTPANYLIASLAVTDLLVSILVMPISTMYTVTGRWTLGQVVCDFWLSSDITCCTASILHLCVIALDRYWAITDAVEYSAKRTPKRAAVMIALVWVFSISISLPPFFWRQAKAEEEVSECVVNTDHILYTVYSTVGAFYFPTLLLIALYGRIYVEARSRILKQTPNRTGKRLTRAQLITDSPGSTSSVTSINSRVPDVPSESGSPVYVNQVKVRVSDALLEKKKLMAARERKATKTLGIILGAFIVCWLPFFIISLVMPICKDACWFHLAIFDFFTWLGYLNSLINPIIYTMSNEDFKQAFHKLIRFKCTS
Sequence of 5-hydroxytryptamine receptor 1D (P28221 whole entry): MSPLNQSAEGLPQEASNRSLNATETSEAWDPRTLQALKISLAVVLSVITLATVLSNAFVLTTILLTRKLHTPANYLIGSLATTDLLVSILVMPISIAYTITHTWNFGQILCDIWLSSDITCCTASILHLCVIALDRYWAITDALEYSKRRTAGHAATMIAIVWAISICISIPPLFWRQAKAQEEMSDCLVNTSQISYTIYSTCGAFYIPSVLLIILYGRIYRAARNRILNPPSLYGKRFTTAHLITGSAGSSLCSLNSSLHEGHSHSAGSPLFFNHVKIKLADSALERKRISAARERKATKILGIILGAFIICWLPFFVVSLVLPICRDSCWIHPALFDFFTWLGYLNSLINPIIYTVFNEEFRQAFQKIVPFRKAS

| SMILES | IC50 [2] [nM] | IC50 [3] [nM] | pA50 (Oryctolagus cuniculus [1]) | Kb (Oryctolagus cuniculus [4]) [nM] | further results |
| --- | --- | --- | --- | --- | --- |
| CN1C(=O)OCC1Cc1ccc2[nH]cc([C@H]3C[C@H](N(C)C)C3)c2c1 (stereo in doubt; 34) [listing 1 of 2 here] | – | – | 4.85 | – | – |
| CN(C)[C@H]1C[C@H](c2c[nH]c3ccc(C(N)=O)cc32)C1 | 44.7 | 14.8 | 6.25 | – | – |
| CN(C)CCc1c[nH]c2ccc(C[C@H]3COC(=O)N3)cc12 [ZOLMITRIPTAN] | 6.17 | 2.82 | 6.8 | – | bioavailability [5]: 40%; ED50 (Cavia porcellus [6]): ~12 µg/kg |
| CN(C)[C@H]1C[C@H](c2c[nH]c3ccc(CC(N)=O)cc32)C1 | 1350 | 724 | – | 16600 | – |
| Cc1noc(-c2ccc3[nH]cc([C@H]4C[C@H](N(C)C)C4)c3c2)n1 | 832 | 562 | – | 955 | – |
| CN(C)[C@H]1C[C@H](c2c[nH]c3ccc(Oc4ccccc4)cc32)C1 | 97.7 | 64.6 | – | 240 | – |
| CC1(C)NC(=O)N(CCc2ccc3[nH]cc([C@H]4C[C@H](N)C4)c3c2)C1=O | 1120 | 501 | – | 2690 | – |
| CN(C)[C@H]1C[C@H](c2c[nH]c3ccc(CC4COC(=O)N4)cc32)C1 (stereo in doubt; 35) [listing 1 of 2 here] | – | – | 5.15 | – | – |
| CN1C(=O)OCC1Cc1ccc2[nH]cc([C@H]3C[C@H](N(C)C)C3)c2c1 (stereo in doubt; 30) [listing 1 of 2 here] | – | – | 5.21 | – | – |
| N[C@H]1C[C@H](c2c[nH]c3ccc(CC4COC(=O)N4)cc32)C1 (stereo in doubt; 23) [listing 1 of 2 here] | 18.2 | 3.63 | – | – | – |
| CN(C)[C@H]1C[C@H](c2c[nH]c3ccc(CCN4C(=O)CNC4=O)cc32)C1 | – | – | – | 1910 | – |
| N[C@H]1C[C@H](c2c[nH]c3ccc(CC4COC(=O)N4)cc32)C1 (stereo in doubt; 23) [listing 2 of 2 here] | – | – | 6.42 | – | – |
| CN(C)[C@H]1C[C@H](c2c[nH]c3ccc(CCN4C(=O)c5ccccc5C4=O)cc32)C1 | 204 | 195 | – | 170 | – |
| CNS(=O)(=O)Cc1ccc2[nH]cc(C[C@H]3CCCN3C)c2c1 | 14.5 | 7.24 | – | – | ED50 (Cavia porcellus [6]): 0.1 µg/kg; pA50 (Oryctolagus cuniculus [14]): 6.33 |
| CN(C)[C@H]1C[C@H](c2c[nH]c3ccc(CC4COC(=O)N4)cc32)C1 (stereo in doubt; 1) [listing 2 of 2 here] | – | – | 5.72 | – | – |
| CN(C)[C@H]1C[C@H](c2c[nH]c3ccc(CC4COC(=O)N4)cc32)C1 (stereo in doubt; 31) [listing 1 of 2 here] | – | – | 4.95 | – | – |
| N[C@H]1C[C@H](c2c[nH]c3ccc(CC4COC(=O)N4)cc32)C1 (stereo in doubt; 24) | – | – | 5.8 | – | – |
| CN(C)[C@H]1C[C@H](c2c[nH]c3ccc(CC(=O)NCc4ccccc4)cc32)C1 | 263 | 339 | – | 3890 | – |
| CN(C)[C@H]1C[C@H](c2c[nH]c3ccc(C(=O)NCc4ccccc4)cc32)C1 | 316 | 141 | – | 1260 | – |
| CNS(=O)(=O)Cc1ccc2[nH]cc([C@H]3C[C@H](N(C)C)C3)c2c1 | 275 | 191 | 5.25 | – | – |
| CNS(=O)(=O)Cc1ccc2[nH]cc(CCN(C)C)c2c1 | – | – | – | – | pA50 (Oryctolagus cuniculus [15]): 6.6; bioavailability [5]: 14%; ED50 (Cavia porcellus [6]): 10 µg/kg |
| CN[C@H]1C[C@H](c2c[nH]c3ccc(CC4COC(=O)N4)cc32)C1 (stereo partly specified) | 32.4 | 7.08 | 6.18 | – | – |
| N[C@H]1C[C@H](c2c[nH]c3ccc(Oc4ccccc4)cc32)C1 | 9.55 | 14.5 | < 6.5 | – | – |

The next lines start with results.

| IC50 [2] [nM] | IC50 [3] [nM] | SMILES | pA50 (Oryctolagus cuniculus [1]) | Kb (Oryctolagus cuniculus [4]) [nM] | further results |
| --- | --- | --- | --- | --- | --- |
| 3800 | 3090 | CN(C)[C@H]1C[C@H](c2c[nH]c3ccc(CN4C(=O)NC(C)(C)C4=O)cc32)C1 | – | 589 | – |
| 1510 | 933 | Cc1noc(Cc2ccc3[nH]cc([C@H]4C[C@H](N(C)C)C4)c3c2)n1 | – | 7590 | – |
| 112 | 15.8 | CN(C)[C@H]1C[C@H](c2c[nH]c3ccc(CC4COC(=O)N4)cc32)C1 (stereo in doubt; 1) [listing 1 of 2 here] | – | – | Vd [7]: 2.6 L/kg; half-life [8]: 1.4 h; bioavailability [9]: 35%; bioavailability [5]: 41%; IC50 [10]: 363 nM; ED50 (Cavia porcellus [11]): ~0.01 µg/kg; IC50 [12]: 3550 nM; clearance [13]: 40 mL/min/kg |
| 97.7 | 57.5 | CN1C(=O)OCC1Cc1ccc2[nH]cc([C@H]3C[C@H](N(C)C)C3)c2c1 (stereo in doubt; 34) [listing 2 of 2 here] | – | – | – |
| 3890 | 2040 | Cc1nc(Cc2ccc3[nH]cc([C@H]4C[C@H](N(C)C)C4)c3c2)n[nH]1 | – | 6610 | – |
| 6310 | 2450 | CN(C)[C@H]1C[C@H](c2c[nH]c3ccc(CN4C(=O)CNC4=O)cc32)C1 | – | 9330 | – |
| 141 | 28.8 | CN(C)[C@H]1C[C@H](Cc2c[nH]c3ccc(C[C@H]4COC(=O)N4)cc23)C1 | – | 1860 | – |
| 562 | 170 | CN(C)[C@H]1C[C@H](c2c[nH]c3ccc(CC4COC(=O)N4)cc32)C1 (stereo in doubt; 31) [listing 2 of 2 here] | – | – | – |
| 204 | 100 | CN1C(=O)OCC1Cc1ccc2[nH]cc([C@H]3C[C@H](N(C)C)C3)c2c1 (stereo in doubt; 30) [listing 2 of 2 here] | – | – | – |
| 162 | 100 | CN(C)[C@H]1C[C@H](c2c[nH]c3ccc(CC4COC(=O)N4)cc32)C1 (stereo in doubt; 35) [listing 2 of 2 here] | – | – | – |
| 1200 | 1480 | CN(C)[C@H]1C[C@H](c2c[nH]c3ccc(CCN4C(=O)NC(C)(C)C4=O)cc32)C1 | – | 891 | – |
